Measured values published in ChEMBL document CHEMBL3868602, “Novel synthetic chalcones induce apoptosis in the A549 non-small cell lung cancer cells harboring a KRAS mutation” (Bioorg Med Chem Lett, 2016).
Activity calls are given as the source filed them. No cut-off for these calls is given here.

Tests used:
A549 [1] = test: Cytotoxicity against human A549 cells harboring KRAS mutant assessed as increase in apoptotic cells at 1 uM after 72 hrs by crystal violet staining based assay; assay type: functional, cell-based
Method in brief: (§1)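 Cells exposed 72 h to compound or DMSO vehicle, either at 1 and 10 μM or over 0.033–10 μM dose series. Surviving cells then stained with crystal violet and absorbance read at 562 nm. Effect expressed as % dead/apoptotic cells relative to DMSO, average of triplicates; dose curves n=6, run twice, mean ± SD, giving EC50.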

A549 [2] = test: (§2) Cytotoxicity against human A549 cells harboring KRAS mutant assessed as increase in apoptotic cells after 72 hrs by crystal violet staining based assay; assay type: functional, cell-based; method in brief: as §1
[3] = as §2; assay type: functional, cell-based; conditions: A549, 72 h; method in brief: as §1
[4] = Cytotoxicity against human A549 cells harboring KRAS mutant assessed as apoptotic cells at 10 uM after 72 hrs by crystal violet staining based assay; assay type: functional; method in brief: as §1
PC-3 = test: Induction of apoptosis in human PC3 cells after 72 hrs by crystal violet staining based assay; assay type: functional, cell-based; method in brief: as §1
A549 [5] = test: Ratio of EC50 for mouse Panc02 cells to EC50 for human A549 cells harboring KRAS mutant; assay type: functional
Method in brief: (§3)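 Ratio computed from EC50 values obtained by 72 h crystal violet survival assays (absorbance 562 nm) in each cell line, divided by the A549 EC50.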

Panc02 = test: Induction of apoptosis in mouse Panc02 cells after 72 hrs by crystal violet staining based assay; assay type: functional, cell-based; method in brief: as §1
A549 [6] = test: Ratio of EC50 for human HPAC CRL2119 cells to EC50 for human A549 cells harboring KRAS mutant; assay type: functional; method in brief: as §3
A549 [7] = test: Ratio of EC50 for human PC3 cells to EC50 for human A549 cells harboring KRAS mutant; assay type: functional; method in brief: as §3
HPAC = test: Induction of apoptosis in human HPAC CRL2119 cells after 72 hrs by crystal violet staining based assay; assay type: functional, cell-based; method in brief: as §1
[8] = Cytotoxicity against human HPAC CRL2119 cells assessed as cell death at 1 uM after 72 hrs by crystal violet staining based assay; assay type: functional
Method in brief: (§4)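 Cells treated with compound or DMSO vehicle for 72 h at 0.033–10 uM, then stained with crystal violet; absorbance at 562 nm taken as live cell number. Cell death read at 1 uM relative to DMSO controls. n=6, performed twice; mean ± SD.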

[9] = target: T1, Retinoblastoma-associated protein (Homo sapiens) (UniProt P06400); test: Inhibition of phosphorylated retinoblastoma protein level in human A549 cells harboring KRAS mutant at 1 uM after 8 to 48 hrs by Western blot analysis; assay type: cell-based
T1 sequence (whole entry): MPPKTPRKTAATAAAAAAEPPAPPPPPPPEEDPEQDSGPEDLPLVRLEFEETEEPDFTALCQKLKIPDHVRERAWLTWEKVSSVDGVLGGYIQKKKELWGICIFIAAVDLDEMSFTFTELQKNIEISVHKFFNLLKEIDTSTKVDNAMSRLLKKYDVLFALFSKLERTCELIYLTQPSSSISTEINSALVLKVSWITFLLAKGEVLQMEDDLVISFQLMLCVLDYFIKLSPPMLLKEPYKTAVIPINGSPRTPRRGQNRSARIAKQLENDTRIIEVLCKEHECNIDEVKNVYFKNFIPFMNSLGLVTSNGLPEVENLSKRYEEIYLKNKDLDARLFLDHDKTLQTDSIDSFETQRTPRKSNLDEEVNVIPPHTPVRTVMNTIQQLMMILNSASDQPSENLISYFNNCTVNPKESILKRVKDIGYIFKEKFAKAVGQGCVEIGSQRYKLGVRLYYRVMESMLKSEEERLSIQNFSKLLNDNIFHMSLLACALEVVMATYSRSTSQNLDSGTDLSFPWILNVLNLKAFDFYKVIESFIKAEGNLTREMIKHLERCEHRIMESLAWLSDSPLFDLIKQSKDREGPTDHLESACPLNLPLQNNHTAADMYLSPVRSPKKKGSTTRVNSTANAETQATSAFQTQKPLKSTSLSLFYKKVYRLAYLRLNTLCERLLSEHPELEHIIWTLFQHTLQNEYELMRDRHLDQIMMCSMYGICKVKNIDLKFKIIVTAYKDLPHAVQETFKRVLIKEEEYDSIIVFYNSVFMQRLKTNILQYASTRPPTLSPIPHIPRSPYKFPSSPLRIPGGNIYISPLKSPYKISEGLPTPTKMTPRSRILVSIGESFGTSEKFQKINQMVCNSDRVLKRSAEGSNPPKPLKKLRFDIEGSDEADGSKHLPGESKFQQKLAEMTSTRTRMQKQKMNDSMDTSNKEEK
Method in brief: (§5)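 A549 cells given serum-containing medium with DMSO or 1 μM compound for 8, 24 or 48 h. Lysates immunoblotted for cyclin A2, cyclin B1, phospho-Rb, total Rb and phospho-STMN1. Two independent experiments.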

[10] = Cytotoxicity against human PC3 cells assessed as cell death at 1 uM after 72 hrs by crystal violet staining based assay; assay type: functional, PC-3; method in brief: as §4
[11] = Therapeutic index, ratio of EC50 for NHBE cells to EC50 for human A549 cells harboring KRAS mutant; assay type: cell-based; conditions: NHBE cells versus A549 cells harboring KRAS mutant, read-out: Ratio EC50; method in brief: as §3
[12] = Cytotoxicity against human A549 cells harboring KRAS mutant assessed as cell death at 1 uM after 72 hrs by crystal violet staining based assay; assay type: functional; method in brief: as §4
[13] = Cytotoxicity against mouse Panc02 cells assessed as cell death at 1 uM after 72 hrs by crystal violet staining based assay; assay type: functional; method in brief: as §4
A549 [14] = test: Induction of apoptosis in human A549 cells harboring KRAS mutant assessed as blockage of G2/M transition phase at 1 uM after 24 hrs by propidium iodide staining based flow cytometry; assay type: functional, cell-based
Method in brief: (§6)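 Serum-starved 24 h to block in G1/G0, then returned to FBS-containing medium with test agent at 1 μM for a further 24 h. 0.5 × 10^6 treated cells stained with propidium iodide and analysed by flow cytometry, gating G1, S, G2/M plus apoptotic and necrotic populations. n=4–5 repeats.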

[15] = Effect on cell cycle in NHBE cells at 1 uM after 24 hrs by propidium iodide staining based flow cytometry; conditions: human; method in brief: as §6
Stathmin (Homo sapiens) = target: T2, Stathmin (Homo sapiens) (UniProt P16949); test: Increase in STMN1 phosphorylation in human A549 cells harboring KRAS mutant at 1 uM after 8 hrs by Western blot analysis; assay type: cell-based; method in brief: as §5
T2 sequence (whole entry): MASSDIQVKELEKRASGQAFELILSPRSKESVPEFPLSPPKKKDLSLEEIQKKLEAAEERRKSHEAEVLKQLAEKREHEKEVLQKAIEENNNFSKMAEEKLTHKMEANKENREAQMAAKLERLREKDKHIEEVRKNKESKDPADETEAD

[16] = Cytotoxicity against NHBE cells assessed as decrease in cell viability at 0.01 to 10 uM after 72 hrs by crystal violet staining based assay; assay type: toxicity; conditions: human; method in brief: as §1
A549 [17] = test: Suppression of cyclin A2 level in human A549 cells harboring KRAS mutant at 1 uM after 8 to 48 hrs by Western blot analysis; assay type: functional, cell-based; method in brief: as §5
[18] = Cell cycle arrest in human PC3 cells assessed as blockage of G1 phase at 1 uM after 24 hrs by propidium iodide staining based flow cytometry; assay type: functional; conditions: PC-3; method in brief: as §6
[19] = Cell cycle arrest in human PC3 cells assessed as inhibition of S phase at 1 uM after 24 hrs by propidium iodide staining based flow cytometry; assay type: functional; conditions: PC-3; method in brief: as §6

| Structure (SMILES) | Activity (A549 [1]) | Activity (A549 [2]) | EC50 [3] [nM] | also measured |
| --- | --- | --- | --- | --- |
| O=C1/C(=C/c2ccc3[nH]ccc3c2)CCc2ccc(F)cc21 | Active | Dose-dependent effect | 270 | – |
| CCn1ccc2cc(/C=C3\CCc4cc(OC)c(OC)cc4C3=O)ccc21 | – | Dose-dependent effect | – | Activity [4]: 19% |
| O=C1/C(=C/c2ccc3[nH]ccc3c2)CCc2ccc(Br)cc21 | – | Dose-dependent effect | – | Activity [4]: 16% |
| COc1ccc2c(c1)C(=O)/C(=C/c1ccc3ccn(C)c3c1)CC2 | Active | Dose-dependent effect | 5800 | – |
| CC(C)(C)OC(=O)n1ccc2cc(/C=C3\CCc4ccccc4C3=O)ccc21 | – | Dose-dependent effect | – | – |
| CCn1ccc2cc(/C=C3\CCc4ccccc4C3=O)ccc21 | Active | Dose-dependent effect | 460 | – |
| Cn1ccc2cc(/C=C3\CCc4ccc(F)cc4C3=O)ccc21 | Active | Dose-dependent effect | 200 | – |
| CCn1ccc2cc(/C=C3\CCc4ccc(Br)cc4C3=O)ccc21 | – | Dose-dependent effect | – | – |
| Cn1ccc2cc(/C=C3\CCc4ccccc4C3=O)ccc21 | Active | Dose-dependent effect | 470 | – |
| Cn1ccc2ccc(/C=C3\CCc4ccccc4C3=O)cc21 | Active | Dose-dependent effect | 470 | – |
| CC(=O)n1ccc2cc(/C=C3\CCc4ccc(F)cc4C3=O)ccc21 | – | Dose-dependent effect | – | Activity [4]: 28% |
| Cn1ccc2cc(/C=C3\CCc4ccc(Br)cc4C3=O)ccc21 | – | Dose-dependent effect | – | Activity [4]: 21% |
| CC(C)(C)OC(=O)n1ccc2cc(/C=C3\CCc4ccc(F)cc4C3=O)ccc21 | – | Dose-dependent effect | – | – |
| CCn1ccc2cc(/C=C3\CCc4ccc(F)cc4C3=O)ccc21 | Active | Dose-dependent effect | 110 | Activity (PC-3): Dose-dependent effect; EC50 (PC-3; PC-3, 72 h): 450 nM; Ratio EC50 (A549 [5]): >4; Activity (Panc02): Dose-dependent effect; EC50 (Panc02; Panc02, 72 h): 590 nM; Ratio EC50 (A549 [6]): 2.8; Ratio EC50 (A549 [7]): >4; Activity (HPAC): Dose-dependent effect; EC50 (HPAC): 310 nM |
| COc1cc2c(cc1OC)C(=O)/C(=C/c1ccc3ccn(C)c3c1)CC2 | Active | Dose-dependent effect | 10000 | – |
| COc1ccc2c(c1)C(=O)/C(=C/c1ccc3[nH]ccc3c1)CC2 | Active | Dose-dependent effect | 550 | Activity [8]: <40%; inhibition [9]: Active; Activity [10]: <40%; selectivity ratio [11]: > 18; Activity [12]: 80%; Activity [13]: <40%; Activity (A549 [14]): Active; Activity [15]: Non-Toxic; Activity (Stathmin (Homo sapiens)): Active; Activity [16]: Non-Toxic; Activity (A549 [17]): Active |
| O=C1/C(=C/c2ccc3c(ccn3Cc3ccccc3)c2)CCc2ccc(F)cc21 | – | Dose-dependent effect | – | – |
| Cn1ccc2ccc(/C=C3\CCc4ccc(Br)cc4C3=O)cc21 | – | Dose-dependent effect | – | Activity [4]: 26% |
| COc1cc(/C=C2\CCc3ccc(F)cc3C2=O)cc(OC)c1OC | – | – | – | Activity [18]: Active; inhibition [19]: Active |
| COc1cc2c(cc1OC)C(=O)/C(=C/c1ccc3c(ccn3C)c1)CC2 | – | Dose-dependent effect | – | – |
| COc1ccc2c(c1)C(=O)/C(=C/c1ccc3c(ccn3C)c1)CC2 | Active | Dose-dependent effect | 3000 | – |
| CCn1ccc2cc(/C=C3\CCc4ccc(OC)cc4C3=O)ccc21 | Active | Dose-dependent effect | 3000 | – |
| O=C1/C(=C/c2ccc3[nH]ccc3c2)CCc2ccccc21 | Active | Dose-dependent effect | 1130 | – |
